Data: article PMC3996760 (Brain research, 2014)
Entries after “also recorded” stand apart in the source; their conditions may differ. Like-named read-outs stand apart in the source and are kept apart here.

Experiments:
male Wistar rats [1] = assay: Elevated plus maze test; type: in vivo; conditions: for EPM % time on open arms / EPM number of closed arm entries: mean ± SEM
How it was run: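 Maze 50 cm high, closed arms lit at 10 lux red. Rat placed centrally facing an enclosed arm and video-tracked for 5 min. Arm entry scored at 80% body crossing. One-way ANOVA; ANCOVA for % open-arm time with closed-arm entries as covariate; n=7.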

[2] = Quantification in rat plasma and brain tissue; type: in vivo, Wistar rats; conditions: for brain estimated free concentration: total × free fraction
male Wistar rats [3] = assay: Grip strength test; type: in vivo; conditions: for GS grip strength: mean ± SEM
How it was run: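 At 20 min post-dose, rats gripped a trapezoid wire grid on a grip-strength meter with their front paws and were lifted by the tail with increasing firmness until release. n=8 per group; one-way ANOVA.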

male Wistar rats [4] = assay: Spontaneous locomotor activity test; type: in vivo; conditions: for SLA total distance: 30 min recording, mean ± SEM
male Wistar rats [5] = assay: Open field test; type: in vivo; conditions: for OF total distance: 15 min; for OF total distance / OF % time in central zone: mean ± SEM; for OF % time in central zone: first 5 min
male Wistar rats [6] = assay: Peripheral nerve injury model; type: in vivo
α1β3γ2 GABAA receptors = α1β3γ2 GABAA receptors (Rattus norvegicus, UniProt P18508+P62813); type: cell-based; conditions: for in vitro efficacy: GABA EC3
α1β3γ2 GABAA receptors, sequence (P62813 28-455): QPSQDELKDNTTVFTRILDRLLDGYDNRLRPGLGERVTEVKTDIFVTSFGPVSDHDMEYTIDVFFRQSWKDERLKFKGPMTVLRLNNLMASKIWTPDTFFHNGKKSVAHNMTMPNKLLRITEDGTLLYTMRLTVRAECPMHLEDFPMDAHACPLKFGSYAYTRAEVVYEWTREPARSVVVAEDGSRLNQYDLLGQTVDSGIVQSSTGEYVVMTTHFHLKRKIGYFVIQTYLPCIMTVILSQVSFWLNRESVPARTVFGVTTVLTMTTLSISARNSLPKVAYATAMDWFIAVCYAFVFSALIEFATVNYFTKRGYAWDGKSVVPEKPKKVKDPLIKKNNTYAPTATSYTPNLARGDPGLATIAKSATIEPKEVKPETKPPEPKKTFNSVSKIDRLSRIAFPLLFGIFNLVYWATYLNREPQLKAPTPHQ
α1β3γ2 GABAA receptors, sequence (P18508 39-466): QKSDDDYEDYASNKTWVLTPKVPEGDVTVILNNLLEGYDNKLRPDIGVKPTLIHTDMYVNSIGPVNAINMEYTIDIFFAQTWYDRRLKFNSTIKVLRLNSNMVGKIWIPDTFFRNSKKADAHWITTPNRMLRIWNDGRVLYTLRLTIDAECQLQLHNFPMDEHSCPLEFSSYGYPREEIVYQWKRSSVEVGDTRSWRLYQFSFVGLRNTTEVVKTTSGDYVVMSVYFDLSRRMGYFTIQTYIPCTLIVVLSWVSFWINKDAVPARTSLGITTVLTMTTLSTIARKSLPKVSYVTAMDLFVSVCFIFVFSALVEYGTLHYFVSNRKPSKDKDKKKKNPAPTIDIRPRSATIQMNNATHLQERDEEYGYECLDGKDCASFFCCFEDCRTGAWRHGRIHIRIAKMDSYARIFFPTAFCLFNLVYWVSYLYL
α1β3γ2 GABAA receptors, sequence (P63079 26-473 partner): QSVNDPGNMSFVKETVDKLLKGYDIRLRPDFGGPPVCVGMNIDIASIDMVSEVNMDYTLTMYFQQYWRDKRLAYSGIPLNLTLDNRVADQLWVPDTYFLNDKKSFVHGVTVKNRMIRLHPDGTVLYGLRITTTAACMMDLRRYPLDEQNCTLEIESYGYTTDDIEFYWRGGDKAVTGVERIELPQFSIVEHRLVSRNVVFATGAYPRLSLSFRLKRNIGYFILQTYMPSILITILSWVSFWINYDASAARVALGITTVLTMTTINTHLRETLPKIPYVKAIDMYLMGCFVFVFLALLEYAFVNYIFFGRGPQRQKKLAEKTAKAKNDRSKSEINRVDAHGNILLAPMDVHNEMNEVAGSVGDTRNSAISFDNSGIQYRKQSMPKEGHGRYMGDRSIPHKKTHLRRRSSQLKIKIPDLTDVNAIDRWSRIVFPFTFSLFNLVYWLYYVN

male Wistar rats [7] = assay: Morris water maze test; type: in vivo; conditions: acquisition, mean ± SEM
How it was run: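 Pool 200 cm diameter, 23 °C water, platform submerged 2 cm. Four trials per block, max 120 s each, 60 s intertrial interval, pseudorandom starts. Escape latency video-tracked and averaged per rat per day; n=7.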

male Wistar rats [8] = assay: Rotarod test; type: in vivo; conditions: for RR time on rotarod: max 120 s, mean ± SEM
[9] = ref Munro et al., 2008, cited from earlier work

For `C[C@@H]1N=C(c2ccccc2F)c2cc(Br)ccc2NC1=O` [SH-I-048A, (S)-7-bromo-5-(2-fluorophenyl)-3-methyl-1Hbenzo[e][1,4]diazepin-2(3H)-one], the “EPM % time on open arms” value (male Wistar rats [1]; 10 mg/kg i.p.) was 67.43 ± 12.34 %, the “EPM number of closed arm entries” value (male Wistar rats [1]; 10 mg/kg i.p.) was 4.00 ± 1.23 and the “influence on EPM parameters, preliminary study” value (male Wistar rats [1]; 0.5 and 2 mg/kg, data not shown) was “devoid of any influences”. The “effect of treatment on number of closed arm entries” value (male Wistar rats [1]; 2, 5 and 10 mg/kg, one-way ANOVA p=0.072) was “no significant effect”, the “effect of treatment on percentage of time spent on open arms” value (male Wistar rats [1]; 2, 5 and 10 mg/kg, one-way ANOVA p=0.095) was “not significant” and the brain total concentration ([2]; 0.5 mg/kg i.p., 20 min) was 231.12 ± 52.27 nmol/kg. The “brain estimated free concentration” value ([2]; 0.5 mg/kg i.p., 20 min) was 3.26 nmol/kg, the brain total concentration ([2]; 2 mg/kg i.p., 20 min) was 750.59 ± 307.14 nmol/kg and the “brain estimated free concentration” value ([2]; 2 mg/kg i.p., 20 min) was 10.60 nmol/kg. For the same molecule, the brain total concentration ([2]; 2 mg/kg i.p., 60 min) was 739.37 ± 182.94 nmol/kg, the “brain estimated free concentration” value ([2]; 2 mg/kg i.p., 60 min) was 10.45 nmol/kg and the brain total concentration ([2]; 10 mg/kg i.p., 20 min) was 2096.33 ± 858.32 nmol/kg. The “brain estimated free concentration” value ([2]; 10 mg/kg i.p., 20 min) was 29.62 nmol/kg, the brain total concentration ([2]; 10 mg/kg i.p., 60 min) was 1035.23 ± 421.19 nmol/kg and the “brain estimated free concentration” value ([2]; 10 mg/kg i.p., 60 min) was 14.63 nmol/kg. The GS grip strength (male Wistar rats [3]; 10 mg/kg i.p.) was 2588.83 ± 169.52 g/kg, the “effect on grip strength vs solvent” value (male Wistar rats [3]; 2, 5 and 10 mg/kg, p=0.002, p<0.001, p=0.002) was “significant muscle relaxation” and the SLA total distance (male Wistar rats [4]; 10 mg/kg i.p.) was 6.42 ± 2.26 m. The “influence on total distance traveled during 30 min” value (male Wistar rats [4]; 2, 5 and 10 mg/kg, one-way ANOVA p=0.061) was “did not reach statistical significance”, the “distance traveled in second 5-min bin (5–10 min) vs solvent” value (male Wistar rats [4]; 5 and 10 mg/kg, p=0.017 and p=0.008) was “traveled shorter distances than the solvent-treated animals” and the OF total distance (male Wistar rats [5]; 10 mg/kg i.p.) was 15.39 ± 5.35 m. For the same molecule, the “OF % time in central zone” value (male Wistar rats [5]; 10 mg/kg i.p.) was 30.01 ± 15.49%, the “effect on total distance traveled in open field vs solvent” value (male Wistar rats [5]; 10 mg/kg only, Dunnett p<0.001) was “significantly decreased” and the “effect on percent of time spent in the central zone” value (male Wistar rats [5]; 0.2, 0.5, 2 and 10 mg/kg, p=0.669) was “not significantly affected”. The “effect of Treatment on paw withdrawal threshold 48 h after surgery” value (male Wistar rats [6]; 10 mg/kg, one to three doses, p=0.157) was “no significant effect”, the “paw withdrawal threshold 24 h after injury vs solvent” value (male Wistar rats [6]; three doses of 10 mg/kg (0, 12, 23 h), p=0.015) was “significantly higher paw withdrawal threshold; also recorded: reversed mechanical hyperalgesia” and the in vitro efficacy (α1β3γ2 GABAA receptors; concentration 1 nM) was 124%. The in vitro efficacy (α1β3γ2 GABAA receptors; concentration 10 nM) was 256%, the “approximated potentiation at estimated in vivo free brain concentration” value (α1β3γ2 GABAA receptors; free concentration 3.26 nM (0.5 mg/kg i.p., 20 min), linear interpolation) was 157% and the “MWM latency Day 1” value (male Wistar rats [7]; 10 mg/kg i.p. daily) was 102.11 ± 9.11 s. The “MWM latency Day 2” value (male Wistar rats [7]; 10 mg/kg i.p. daily) was 88.52 ± 9.40 s, the “MWM latency Day 3” value (male Wistar rats [7]; 10 mg/kg i.p. daily) was 62.98 ± 14.13 s and the “MWM latency Day 4” value (male Wistar rats [7]; 10 mg/kg i.p. daily) was 53.39 ± 14.74 s. For the same molecule, the “MWM latency Day 5” value (male Wistar rats [7]; 10 mg/kg i.p. daily) was 42.65 ± 13.99 s and the “RR time on rotarod” value (male Wistar rats [8]; 10 mg/kg i.p.) was 0.25 ± 0.16 s.

In the case of `CN1C(=O)CN=C(c2ccccc2)c2cc(Cl)ccc21` [diazepam, reference compound], the “effect on hind paw hypersensitivity” value ([9]; highest dose tested (10 mg/kg)) is listed as “able to attenuate hind paw hypersensitivity”, the “EPM % time on open arms” value (male Wistar rats [1]; 2 mg/kg i.p.) is listed as 76.67 ± 6.67 % and the “EPM number of closed arm entries” value (male Wistar rats [1]; 2 mg/kg i.p.) is listed as 4.09 ± 0.77. It also gave a GS grip strength (male Wistar rats [3]; 2 mg/kg i.p.) of 1722.50 ± 197.65 g/kg, an SLA total distance (male Wistar rats [4]; 2 mg/kg i.p.) of 7.17 ± 1.13 m and an OF total distance (male Wistar rats [5]; 2 mg/kg i.p.) of 24.50 ± 5.34 m. The “OF % time in central zone” value (male Wistar rats [5]; 2 mg/kg i.p.) was 3.09 ± 1.15%, the “MWM latency Day 1” value (male Wistar rats [7]; 2 mg/kg i.p. daily) was 103.45 ± 10.64 s and the “MWM latency Day 2” value (male Wistar rats [7]; 2 mg/kg i.p. daily) was 92.82 ± 6.40 s. For the same molecule, the “MWM latency Day 3” value (male Wistar rats [7]; 2 mg/kg i.p. daily) was 77.83 ± 15.52 s, the “MWM latency Day 4” value (male Wistar rats [7]; 2 mg/kg i.p. daily) was 59.02 ± 9.78 s and the “MWM latency Day 5” value (male Wistar rats [7]; 2 mg/kg i.p. daily) was 56.40 ± 10.20 s. The “RR time on rotarod” value (male Wistar rats [8]; 2 mg/kg i.p.) was 41.70 ± 9.79 s.

For `Cc1ccc(-c2nc3ccc(C)cn3c2CC(=O)N(C)C)cc1` [zolpidem], the “activity in chronic constriction injury model” value [9] is listed as “completely inactive”.

With `CC(C)(C)OC(=O)c1cc2c(cn1)[nH]c1ccccc12` [β-CCt, t-butyl-β-carboline-3-carboxylate] the “effect of adding β-CCt on latency to fall from the revolving rod” value (male Wistar rats [8]; β-CCt 30 mg/kg added to 10 and 25 mg/kg SH-I-048A, 0.5, 1 and 1.5 h) was “increased latency to fall”.
